Among the data in ChEMBL document CHEMBL4257446, “Synthesis and biological evaluation of chalcone-linked pyrazolo[1,5-a]pyrimidines as potential anticancer agents” (Medchemcomm, 2017) are IC50 and Activity values, retold here.

The source made the active and inactive calls. The rule behind the calls is not given here.

What is called IC50 is the concentration needed to halve the response being measured.

In data set [1] the test system is A549. Briefly: Antiproliferative activity against human A549 cells after 24 hrs by MTT assay. It is filed as functional, cell-based. The conditions noted are these: A549, 24 h. In outline:
(§1)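 Cells exposed to a range of compound concentrations; viability read by MTT assay. IC50 (concentration giving 50% growth inhibition) calculated and reported as mean ± S.D. of three independent experiments, each run in triplicate.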
For orientation: Formazan colour is commonly taken as a measure of viable cells.

Data set [2] relates to HEK293. The experiment in a line: Antiproliferative activity against HEK293 cells after 24 hrs by MTT assay. Type of data set: cell-based. To be noted: Homo sapiens, HEK293, 24 h.
A further data set has as its system MDA-MB-231. The experiment in a line: Antiproliferative activity against human MDA-MB-231 cells after 24 hrs by MTT assay. It is filed as functional, cell-based. To be noted: MDA-MB-231, 24 h. In outline:
as §1

The subject of data set [3] is A549. The experiment in a line: Induction of apoptosis in human A549 cells assessed as increase in Bax levels at 2 uM after 24 hrs by Western blot analysis. Type of data set: functional, cell-based. The procedure, abridged: (§2)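 A549 cells given 2 μM final concentration for 24 h. Total lysate probed by western blot for apoptosis-related proteins (Bax, p53, p21, caspase-3, Bcl2). Erlotinib served as positive control and untreated cells as negative control.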
For orientation: A western blot detects proteins with antibodies after separation by electrophoresis.

In data set [4] the test system is HEK293. The experiment in a line: Induction of apoptosis in HEK293 cells assessed as effect on p21 levels after 24 hrs by Western blot analysis. To be noted: human, hek293, 24 h. It is filed as cell-based.
Data set [5] has as its system A549. Briefly: Cell cycle arrest in human A549 cells assessed as accumulation of cells at G2/M phase at 2 uM after 24 hrs by propidium iodide staining-based flow cytometric analysis (reference value: 20.4%). Type of data set: functional. (In flow cytometry, cells or beads pass a laser one at a time.)
The subject of data set [6] is A549. Briefly: Decrease in STAT3 protein expression in human A549 cells in STAT3 levels at 2 uM after 24 hrs by Western blot analysis. It is filed as functional, cell-based. The procedure, abridged: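 A549 cells exposed at 2 μM final concentration and collected 24 h later. Total protein lysate extracted and immunoblotted with antibodies against the EGFR/STAT3 pathway proteins. Erlotinib-treated cells were the positive control and untreated cells the negative control.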

For data set [7], the system named is HEK293. Briefly: Cell cycle arrest in HEK293 cells after 24 hrs by propidium iodide staining-based flow cytometric analysis. To be noted: human, hek293, 24 h.
Data set [8] deals with A549. Briefly: Induction of apoptosis in human A549 cells assessed as decrease in Bcl2 levels at 2 uM after 24 hrs by Western blot analysis. It is filed as functional, cell-based. In outline: as §2
For data set [9], the system named is HEK293. The experiment in a line: Induction of apoptosis in HEK293 cells assessed as effect on Bcl2 levels after 24 hrs by Western blot analysis. Type of data set: cell-based. To be noted: human, hek293, 24 h.
Data set [10] relates to A549. The experiment in a line: Induction of apoptosis in human A549 cells assessed as increase in p21 levels at 2 uM after 24 hrs by Western blot analysis. Type of data set: functional, cell-based. The procedure, abridged: as §2
The test system of data set [11] is HEK293. Briefly: Induction of apoptosis in HEK293 cells assessed as effect on Bax levels after 24 hrs by Western blot analysis. To be noted: human, hek293, 24 h. It is filed as cell-based.
Data set [12] relates to A549. The experiment in a line: Induction of apoptosis in human A549 cells assessed as increase in p53 levels at 2 uM after 24 hrs by Western blot analysis. Type of data set: functional, cell-based. The procedure, abridged:
as §2

Data set [13] has as its system A549. The experiment in a line: Induction of apoptosis in human A549 cells assessed as decrease in pro-caspase-9 levels at 2 uM after 24 hrs by Western blot analysis. Type of data set: functional, cell-based.
For a further data set, the system named is DU-145. The experiment in a line: Antiproliferative activity against human DU145 cells after 24 hrs by MTT assay. It is filed as functional, cell-based. The conditions noted are these: DU-145, 24 h. The procedure, abridged:
as §1

Data set [14] relates to HEK293. Briefly: Induction of apoptosis in HEK293 cells assessed as effect on p53 levels after 24 hrs by Western blot analysis. It is filed as cell-based. To be noted: human, hek293, 24 h.

Regarding `COc1ccc(C(=O)/C=C/c2cc(-c3ccc(OC)c(OC)c3)n3nc(-c4ccccc4)cc3n2)cc1OC`, the half-inhibitory concentration (IC50) in the data set on A549 [1] came out at 3.9 µM; in the data set on HEK293 [2] it was 32.5 µM; with MDA-MB-231 it was 2.6 µM; with DU-145, 7.2 µM. In addition, the result with A549 [3], with A549 [6], in the data set with A549 [8], in the data set on A549 [10], in the data set on A549 [12] and with A549 [13] was Active. Besides, the Activity entry with HEK293 [4] was “Non-Toxic”; with A549 [5], 29.5%; in the data set on HEK293 [7], “Non-Toxic”; in the data set on HEK293 [9], “Non-Toxic”; in the data set on HEK293 [11], “Non-Toxic”; with HEK293 [14], “Non-Toxic”.
